Test results published in PubChem BioAssay AID624179 (Johns Hopkins Ion Channel Center, 2012).

What follows are compounds tested on HEK293 M3R/RGS4, carbachol calcium flux, Fluo4 (assay: RGS4 potentiator concentration-response, SAR follow-up, cell-based, HEK293 M3R/RGS4, calcium flux, SAR compounds (AID 624179)).
How it was run: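 Material: HEK293 M3R cells with induced RGS4 / Doses: 10-point concentration series / Replicates: each concentration tested in triplicate / Timing: 20 min compound pre-incubation at room temperature / Buffer or medium: HBSS-HEPES assay buffer, pH 7.4 / Also added: carbachol at EC20 / Technique: calcium flux fluorescence with Fluo-4 dye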

Row | Structure (SMILES) | EC50 [µM]
1 | S=c1[nH]nc(-c2ccc(Cl)cc2)n1CC1CCCO1 (stereo not drawn) | 5.6
2 | O=C(Nc1ccccc1N1CCN(C(=O)c2ccccc2)CC1)c1ccc(Cl)o1 | 4.63
3 | O=C(CNc1ccccc1)c1ccc([N+](=O)[O-])cc1 | 6.26
4 | O=C(CNC1CCCCCC1)Nc1ccc(S(=O)(=O)NC2CC2)cc1 | 5.86
5 | CN(Cc1ccc(F)cc1)C(=O)C(c1ccccc1)c1ccccc1 | 2.2
6 | Cc1ccc(NC(=O)c2cc(-c3cccs3)nc3ccccc23)nc1 | 3.48
7 | CCn1cc(CN2CCC(n3nccc3NC(=O)c3ccc(OC)cc3)CC2)cn1 | 2.98
8 | CCN1CCCC1CNCc1ccccc1OCc1ccc(F)cc1 (stereo not drawn) | 7.17
9 | CCCCn1c(-c2csc(CCC)c2)n[nH]c1=S | 2.24
10 | COC(=O)c1cccc(Nc2nc(-c3cccnc3)nc3ccccc23)c1 | 2.05
11 | CC(C)Cn1c(-c2ccc(F)cc2)n[nH]c1=S | 3.16
12 | Cc1ccc(S(=O)(=O)c2ccc(Oc3cccc(C)c3)cc2)cc1 | 2.76
13 | COC(=O)C1CCCN(C(=O)c2cc(-c3ccc(C)cc3)nc3ccccc23)C1 (stereo not drawn) | 4.67
